Reference: ChEMBL document CHEMBL5247635 (Eur J Med Chem, 2022)
Activity calls are given as the source filed them. No cut-off for these calls is given here.

Key:
Trypanothione reductase [1] = biological target: T1, Trypanothione reductase (Leishmania infantum, UniProt A4HSF7); test: Inhibition of HIS-tagged recombinant Leishmania infantum TryR oxidoreductase activity expressed in Escherichia coli in the presence of NADPH by spectrophotometry based DTNB-coupled assay
How it was run: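 HIS-tagged LiTryR was used in a DTNB-coupled assay at 26 °C. Buffer: 40 mM HEPES pH 7.5, 1 mM EDTA, 30 µM NADP+, 25 µM DTNB, 150 µM NADPH, 1.75% DMSO. Standard runs used 1 µM TS2 and 7 nM enzyme; cross-species runs used 50 µM TS2 and 0.5 nM enzyme. Started with NADPH + TS2; TNB read at 412 nm. Compounds were screened at 75 µM first. Three independent experiments.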

Leishmania infantum [2] = test: Antileishmanial activity against Leishmania infantum MCAN/ES/89/IPZ229/1/89 axenic amastigotes assessed as reduction in parasite viability treated for 24 hrs by PI staining based flow cytometry; type: functional, organism-based; details: MCAN/ES/89/IPZ229/1/89, 24 h
How it was run: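 Axenic amastigotes were seeded from log-phase cultures at 10^5 parasites/mL in M199-based medium at pH 5.4. They were derived from promastigotes by 3 days at 37 °C. Compounds at 2.3–75 µM for 24 h at 37 °C. Viability read by propidium iodide flow cytometry. EC50 ± SE from three independent experiments, each in triplicate.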

[3] = Cytotoxicity against human HepG2 cells assessed as reduction in cell proliferation treated for 24 hrs by crystal violet staining based analysis; type: toxicity
[4] = Selectivity index, ratio of CC50 for human HepG2 cells to EC50 for Leishmania infantum MCAN/ES/89/IPZ229/1/89 axenic amastigotes; type: toxicity; details: read-out: Ratio CC50/EC50
Trypanothione reductase [5] = biological target: T1, Trypanothione reductase; test: Disruption of HIS-FLAG-tagged recombinant Leishmania infantum TryR dimerization expressed in Escherichia coli Rossetta BL21 (DE3) cells incubated for 16 hrs by ELISA analysis
How it was run: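 400 nM HIS-FLAG-tagged LiTryR (co-purified with HIS-tagged LiTryR as heterodimer) incubated with compound (3.1–75 μM) in 50 mM Tris pH 8.0, 300 mM NaCl, 16 h, 37 °C with vigorous shaking; centrifuged, supernatant captured on α-FLAG plates, detected with HRP-α-HIS antibody and o-phenylenediamine, A490. Signal normalized to DMSO; IC50 by nonlinear regression; triplicate, three independent experiments.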

Leishmania infantum [6] = test: Antileishmanial activity against GFP-expressing Leishmania infantum intracellular amastigotes infected in human THP-1 derived macrophage cells assessed as reduction in parasite viability measured for 72 hrs by resazurin/alamar blue fluorometric assay; type: functional, organism-based
How it was run: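 Human THP-1-derived macrophages infected with GFP-expressing L. infantum amastigotes; compounds at 2.3–75 µM, infected cells monitored for 72 h. EC50 ± SE from three independent experiments.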

[7] = Cytotoxicity against human HepG2 cells assessed as reduction in cell proliferation measured after 72 hrs by crystal violet staining based analysis; type: toxicity
[8] = Selectivity index, ratio of CC50 for human HepG2 cells to EC50 for GFP-expressing Leishmania infantum intracellular amastigotes infected in human THP-1 derived macrophage cells; type: toxicity, cell-based; details: read-out: Ratio CC50/EC50
[9] = Thermodynamic aqueous solubility of compound at 25 degreeC measured after 24 hrs by HPLC analysis; type: physicochemical; details: buffer, read-out: Therm_solubility
How it was run: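 Excess compound was suspended in water (pH 5.5), sonicated 10 min, equilibrated overnight at room temperature, and centrifuged. Supernatant was diluted and quantified by HPLC (UV 254 nm) against a five-point standard curve (10–500 µM).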

Trypanothione reductase [10] = biological target: Trypanothione reductase (Trypanosoma brucei brucei, UniProt P39051); test: Inhibition of HIS-tagged recombinant Trypanosoma brucei TryR oxidoreductase activity expressed in Escherichia coli in the presence of NADPH by spectrophotometry based DTNB-coupled assay
Trypanothione reductase (Trypanosoma brucei brucei, UniProt P39051), sequence (P39051 whole entry): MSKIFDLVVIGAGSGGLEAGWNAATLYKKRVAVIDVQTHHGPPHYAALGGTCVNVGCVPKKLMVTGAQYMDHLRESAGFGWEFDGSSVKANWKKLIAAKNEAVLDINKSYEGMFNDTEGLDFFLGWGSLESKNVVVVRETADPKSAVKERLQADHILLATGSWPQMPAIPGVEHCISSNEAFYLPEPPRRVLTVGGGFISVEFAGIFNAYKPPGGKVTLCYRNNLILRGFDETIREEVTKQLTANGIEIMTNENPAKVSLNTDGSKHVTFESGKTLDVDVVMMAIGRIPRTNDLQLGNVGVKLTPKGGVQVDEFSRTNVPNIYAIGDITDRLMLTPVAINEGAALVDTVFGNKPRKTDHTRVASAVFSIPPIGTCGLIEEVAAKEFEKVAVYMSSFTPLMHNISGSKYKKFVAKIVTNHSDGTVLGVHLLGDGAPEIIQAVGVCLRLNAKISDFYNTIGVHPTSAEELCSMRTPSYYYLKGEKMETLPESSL
How it was run: (§1)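 HIS-tagged TryR from each species was expressed in E. coli. Activity was read by DTNB-coupled assay at 26 °C in 40 mM HEPES pH 7.5, 1 mM EDTA, 30 µM NADP+, 25 µM DTNB, 150 µM NADPH, 1.75% DMSO. Conditions were 50 µM TS2 and 0.5 nM enzyme; reaction started with NADPH + TS2. TNB absorbance at 412 nm. Three independent experiments.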

Trypanothione reductase [11] = biological target: Trypanothione reductase (Trypanosoma cruzi, UniProt P28593); test: Inhibition of HIS-tagged recombinant Trypanosoma cruzi TryR oxidoreductase activity expressed in Escherichia coli in the presence of NADPH by spectrophotometry based DTNB-coupled assay; how it was run: as §1
Trypanothione reductase (Trypanosoma cruzi, UniProt P28593), sequence (P28593 whole entry): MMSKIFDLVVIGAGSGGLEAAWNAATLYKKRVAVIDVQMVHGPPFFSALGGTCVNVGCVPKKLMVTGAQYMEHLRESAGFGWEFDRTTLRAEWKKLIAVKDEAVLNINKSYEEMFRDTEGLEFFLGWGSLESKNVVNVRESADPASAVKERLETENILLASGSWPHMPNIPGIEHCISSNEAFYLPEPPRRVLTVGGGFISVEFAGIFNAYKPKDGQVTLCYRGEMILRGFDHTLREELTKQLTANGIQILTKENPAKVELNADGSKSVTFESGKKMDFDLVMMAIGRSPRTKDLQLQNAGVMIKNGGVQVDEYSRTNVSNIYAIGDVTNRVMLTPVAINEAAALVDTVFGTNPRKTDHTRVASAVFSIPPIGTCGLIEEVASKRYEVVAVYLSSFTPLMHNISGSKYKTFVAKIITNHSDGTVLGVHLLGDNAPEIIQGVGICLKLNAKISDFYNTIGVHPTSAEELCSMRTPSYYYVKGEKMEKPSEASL

Trypanothione reductase [12] = biological target: Trypanothione reductase (Trypanosoma congolense, UniProt P13110); test: Inhibition of HIS-tagged recombinant Trypanosoma congolense TryR oxidoreductase activity expressed in Escherichia coli in the presence of NADPH by spectrophotometry based DTNB-coupled assay; how it was run: as §1
Trypanothione reductase (Trypanosoma congolense, UniProt P13110), sequence (P13110 whole entry): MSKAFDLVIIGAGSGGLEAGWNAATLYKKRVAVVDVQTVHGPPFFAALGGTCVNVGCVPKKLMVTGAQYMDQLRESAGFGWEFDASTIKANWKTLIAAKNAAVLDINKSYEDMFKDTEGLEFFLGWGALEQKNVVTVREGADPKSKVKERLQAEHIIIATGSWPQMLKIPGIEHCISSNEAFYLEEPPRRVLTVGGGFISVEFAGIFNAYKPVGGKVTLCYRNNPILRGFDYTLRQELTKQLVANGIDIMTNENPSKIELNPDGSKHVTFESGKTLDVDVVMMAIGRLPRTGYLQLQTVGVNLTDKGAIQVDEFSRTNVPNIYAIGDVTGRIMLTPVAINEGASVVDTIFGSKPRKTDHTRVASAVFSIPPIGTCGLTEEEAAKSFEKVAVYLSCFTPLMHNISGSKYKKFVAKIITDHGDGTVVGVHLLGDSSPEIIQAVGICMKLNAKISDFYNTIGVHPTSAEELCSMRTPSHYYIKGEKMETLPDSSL

Trypanothione reductase [13] = biological target: T1, Trypanothione reductase; test: Competitive inhibition of HIS-FLAG-tagged recombinant Leishmania infantum TryR expressed in Escherichia coli using TS2 substrate assessed as inhibition constant in the presence of NADPH by spectrophotometry based DTNB-coupled assay
Trypanothione reductase [14] = biological target: T1, Trypanothione reductase; test: Competitive inhibition of HIS-FLAG-tagged recombinant Leishmania infantum TryR expressed in Escherichia coli assessed as dissociation constant by SPR assay
Leishmania infantum [15] = test: Antileishmanial activity against Leishmania infantum promastigotes assessed as reduction in parasite growth at 5 mM treated for 72 hrs; type: functional, organism-based
Leishmania infantum [16] = test: Antileishmanial activity against H2O2-induced Leishmania infantum promastigotes assessed as reduction in non-protein thiol content at 5 mM treated for 72 hrs by CMF diacetate probe based flow cytometry relative to control; type: functional; design: scale not given: the % may be the effect or the level left
How it was run: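 Promastigotes grown in RPMI-1640 with 10% FCS and 25 mM HEPES pH 7.2 at 26 °C. Treatments were 75 µM for 1 h, 5 mM BSO for 72 h, or both combined; vehicle served as control. Some parasites were also H2O2-treated. Non-protein thiols read by flow cytometry as CMF diacetate green fluorescence in PI-excluding live parasites. Means of nine independent experiments with 99.0% confidence intervals.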

T1 sequence (A4HSF7 whole entry): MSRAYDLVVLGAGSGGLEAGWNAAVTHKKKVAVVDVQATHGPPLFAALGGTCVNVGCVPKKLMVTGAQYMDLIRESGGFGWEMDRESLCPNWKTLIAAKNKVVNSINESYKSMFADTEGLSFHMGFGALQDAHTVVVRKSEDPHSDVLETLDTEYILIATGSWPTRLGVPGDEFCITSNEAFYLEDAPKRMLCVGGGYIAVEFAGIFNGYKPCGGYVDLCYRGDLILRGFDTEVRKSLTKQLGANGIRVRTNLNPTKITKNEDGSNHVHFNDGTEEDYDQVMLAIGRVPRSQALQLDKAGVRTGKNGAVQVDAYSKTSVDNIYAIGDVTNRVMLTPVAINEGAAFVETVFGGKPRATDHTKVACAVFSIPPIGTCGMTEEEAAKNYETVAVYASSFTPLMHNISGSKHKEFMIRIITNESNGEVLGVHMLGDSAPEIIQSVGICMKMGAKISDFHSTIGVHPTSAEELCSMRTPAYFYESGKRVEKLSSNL

SMILES	IC50 (Trypanothione reductase [1])	EC50 (Leishmania infantum [2])	CC50 at 24 h [3]	selectivity ratio [4]	IC50 (Trypanothione reductase [5])	EC50 (Leishmania infantum [6])	CC50 at 72 h [7]	selectivity ratio [8]	solubility thermodynamic at 24 h [9]	other results
C[n+]1nn(-c2ccc(-c3nc(CCc4ccccc4)cs3)c(OCCC3CCNCC3)c2)cc1CCCCN	2.2 µM	> 75 µM	> 75 µM	< 1	–	–	–	–	–	–
C[n+]1nn(-c2ccc(-c3nc(CCc4ccccc4)cs3)c(OCC3CCNCC3)c2)cc1CCCCN	2.1 µM	28.4 µM	> 75 µM	> 2.6	> 75 µM	–	–	–	–	–
CCCCCCCCCCCCCCCCOP(=O)([O-])OCC[N+](C)(C)C [MILTEFOSINE]	–	–	–	–	–	0.6 µM	> 75 µM	> 125	–	–
C[n+]1nn(-c2ccc(-c3nc(CCc4ccc(Oc5ccccc5)cc4)c(-c4ccccc4)s3)c(OCCN3CCNC3=O)c2)cc1CCCCN	7.8 µM	8.9 µM	35.2 µM	4	> 75 µM	–	–	–	–	–
C[n+]1nn(-c2ccc(-c3nc(CCc4ccc(-c5ccccc5)cc4)cs3)c(OCCN3CCNC3=O)c2)cc1CCCN.O=C(O)C(F)(F)F.O=S(=O)([O-])C(F)(F)F	–	4.8 µM	> 75 µM	> 15.6	45.4 µM	7.3 µM	> 75 µM	> 10.3	21600 µg/mL	–
C[n+]1nn(-c2ccc(-c3nc(CCc4ccc5ccccc5c4)cs3)c(OCCN3CCNC3=O)c2)cc1CCCCN.O=C(O)C(F)(F)F.O=S(=O)([O-])C(F)(F)F	–	12.9 µM	> 75 µM	> 5.8	> 75 µM	27 µM	> 75 µM	> 2.8	23500 µg/mL	IC50 (Trypanothione reductase [10]): 5.1 µM; IC50 (Trypanothione reductase [11]): 9.2 µM; IC50 (Trypanothione reductase [12]): 4.2 µM
C[n+]1nn(-c2ccc(-c3nc(CCc4ccc(-c5ccccc5)cc4)c(-c4ccccc4)s3)c(OCCN3CCNC3=O)c2)cc1CCCCN	6.8 µM	6 µM	46.5 µM	7.8	> 75 µM	24.2 µM	54.5 µM	2.2	–	–
C[n+]1nn(-c2ccc(-c3nc(CCc4ccccc4)cs3)c(OCCN3CCNC3=O)c2)cc1CCCN	42 µM	> 75 µM	> 75 µM	< 1	–	–	–	–	–	–
COc1cc(-n2cc(CCCCN)[n+](C)n2)ccc1-c1nc(CCc2ccc(-c3ccccc3)cc2)cs1	5.5 µM	7.6 µM	35.9 µM	4.7	> 75 µM	–	–	–	–	–
C[n+]1nn(-c2ccc(-c3nc(-c4ccc(-c5ccccc5)cc4)c(-c4ccccc4)s3)c(OCCN3CCNC3=O)c2)cc1CCCCN	4 µM	6.4 µM	> 75 µM	> 12.3	> 75 µM	14.1 µM	34.5 µM	2.4	–	–
NCCCCc1cn(-c2ccc(-c3nc(CCc4ccc(-c5ccccc5)cc4)cs3)c(OCCN3CCNC3=O)c2)nn1.O=C(O)C(F)(F)F	–	–	–	–	–	52.1 µM	40.5 µM	< 1	200 µg/mL	–
C[n+]1nn(-c2ccc(-c3nc(CCc4ccccc4)cs3)c(OCCN3CCNC3=O)c2)cc1CCCCN.O=C(O)C(F)(F)F.O=S(=O)([O-])C(F)(F)F	9.4 µM	66.6 µM	> 75 µM	> 1.1	–	–	–	–	> 15900 µg/mL	IC50 (Trypanothione reductase [10]): 26.9 µM; IC50 (Trypanothione reductase [11]): 48.5 µM; IC50 (Trypanothione reductase [12]): 18.7 µM; Ki (Trypanothione reductase [13]): 7.3 µM; Kd (Trypanothione reductase [14]): 1 µM
C[n+]1nn(-c2ccc(-c3nc(-c4ccc(Oc5ccccc5)cc4)c(-c4ccccc4)s3)c(OCCN3CCNC3=O)c2)cc1CCCCN	4.2 µM	12.2 µM	> 75 µM	> 6.1	> 75 µM	15 µM	42.6 µM	2.8	–	–
NCCCc1cn(-c2ccc(-c3nc(CCc4ccc(-c5ccccc5)cc4)cs3)c(OCCN3CCNC3=O)c2)nn1.O=C(O)C(F)(F)F	–	–	–	–	–	> 75 µM	37.3 µM	< 1	2800 µg/mL	–
NCCCCc1cn(-c2ccc(-c3nc(-c4ccccc4)c(-c4ccccc4)s3)c(OCCN3CCNC3=O)c2)nn1	–	–	–	–	–	24.2 µM	> 75 µM	> 3.1	–	–
C[n+]1nn(-c2ccc(-c3nc(CCC4Cc5ccccc5O4)cs3)c(OCCN3CCNC3=O)c2)cc1CCCCN (configuration not stated)	5.4 µM	> 75 µM	> 75 µM	< 1	> 75 µM	–	–	–	–	–
C[n+]1nn(-c2ccc(-c3nc(-c4ccccc4)cs3)c(OCCN3CCNC3=O)c2)cc1CCCCN	20.3 µM	62.4 µM	> 75 µM	> 1.2	–	–	–	–	–	–
NCCCCc1cn(-c2ccc(-c3nc(CCc4cccc5ccccc45)cs3)c(OCCN3CCNC3=O)c2)nn1.O=C(O)C(F)(F)F	–	–	–	–	–	> 75 µM	> 29 µM	< 1	2100 µg/mL	–
C[n+]1nn(-c2ccc(-c3nc(-c4ccccc4)c(-c4ccccc4)s3)c(OCCN3CCNC3=O)c2)cc1CCCCN	3.9 µM	12.9 µM	> 75 µM	> 5.8	–	73.8 µM	> 75 µM	–	–	–
CC[n+]1nn(-c2ccc(-c3nc(CCc4ccc(-c5ccccc5)cc4)cs3)c(OCCN3CCNC3=O)c2)cc1CCCCN	–	14 µM	> 75 µM	> 5.6	56.9 µM	10 µM	63.8 µM	6.4	–	–
COc1cc(-n2cc(CCCCN)[n+](C)n2)ccc1-c1nc(CCc2ccccc2)cs1	18.3 µM	20 µM	> 75 µM	> 3.8	> 75 µM	–	–	–	–	–
NCCCCc1cn(-c2ccc(-c3nc(CCc4ccccc4)cs3)c(OCCN3CCNC3=O)c2)nn1.O=C(O)C(F)(F)F	–	–	–	–	–	29.4 µM	27.8 µM	< 1	6400 µg/mL	–
CCCCS(=N)(=O)CCC(N)C(=O)O (racemic) [BUTHIONINE SULFOXIMINE]	–	–	–	–	–	–	–	–	–	Activity (Leishmania infantum [15]): inactive; Activity (Leishmania infantum [16]): 50%
